Source: ChEMBL document CHEMBL1123927, “Leukotriene receptor antagonists. 2. The [[(tetrazol-5-ylaryl)oxy]methyl]acetophenone derivatives” (J Med Chem, 1987)
Calls of active or inactive are those of the source. The calls are words filed in the database; no cut-off is given here.

Species on record: Cavia porcellus
Experiment: Antagonist activity was evaluated against LTD4-induced contraction in guinea pig ileum
Type: functional
Settings: read-out: pA2 (converted)
In short: (§1)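 Isolated guinea pig ileum contracted with a submaximal concentration of LTD4. Two, three or four antagonist concentrations were tested on a single ileum. […] Alternatively, pKB was taken as -log of the antagonist concentration producing a twofold rightward shift of the LTD4 concentration-response curve.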

Row | Compound | Kb [nM]
1 | CCCc1c(OCCCCc2nnn[nH]2)ccc(C(C)=O)c1O [TOMELUKAST] | 63.1

Species on record: Cavia porcellus
Experiment: Inhibition of LTD4-induced contraction in guinea pig ileum. Not active at highest concentration tested, 3 x 10 E-6 M
Type: functional
Settings: not given
In short: as §1

Row | -Log IC50 | Compound
2 | inactive | CC(=O)c1ccc(COc2ccc(Cc3nnn[nH]3)cc2)cc1O

Target: Cysteinyl leukotriene receptor (Cavia porcellus)
Experiment: Inhibition of LTD4-induced contraction in guinea pig ileum
Settings: not given

Row | Compound | -Log IC50
3 | CCCc1c(COc2ccc(Cc3nnn[nH]3)cc2)ccc(C(=O)CC)c1O | 7
4 | CCCc1c(COc2ccc(CCCc3nnn[nH]3)cc2)ccc(C(C)=O)c1O | 7.3
5 | CC(=O)c1ccc(COc2ccc(-c3nn[nH]n3)cc2)c(C)c1O | 7
6 | CCc1c(COc2ccc(Cc3nnn[nH]3)cc2)ccc(C(C)=O)c1O | 7.9
7 | CCCc1c(CSc2ccc(-c3nn[nH]n3)cc2)ccc(C(C)=O)c1O | 7.7
8 | CCCCc1c(COc2ccc(-c3nn[nH]n3)cc2)ccc(C(C)=O)c1O | 7.9
9 | CCCc1c(CSCc2ccc(-c3nn[nH]n3)cc2)ccc(C(C)=O)c1O | 6.5
10 | CCCc1c(OCc2ccc(-c3nn[nH]n3)cc2)ccc(C(C)=O)c1O | 7
11 | CCCc1c(COCCOc2ccc(Cc3nnn[nH]3)cc2)ccc(C(C)=O)c1O | 7
12 | CCCc1c(COc2ccc(OCc3nn[nH]n3)cc2)ccc(C(C)=O)c1O | 7.8
13 | CC(=O)c1ccc(COc2ccc(Cc3nnn[nH]3)cc2)c(CC(C)C)c1O | 7.7
14 | CCc1c(COc2ccc(-c3nn[nH]n3)cc2)ccc(C(C)=O)c1O | 7.9

The next lines start with the values.

Row | -Log IC50 | Compound
15 | 8.1 | CCCc1c(COc2ccc(CCc3nnn[nH]3)cc2)ccc(C(C)=O)c1O
16 | 7.8 | CCCCc1c(COc2ccc(Cc3nnn[nH]3)cc2)ccc(C(C)=O)c1O
17 | 6.2 | CCCc1c(COc2ccc(Cc3nnn(C)n3)cc2)ccc(C(C)=O)c1O
18 | 7 | CCCc1c(COc2cccc(Cc3nnn[nH]3)c2)ccc(C(C)=O)c1O
19 | 6.4 | CCCc1c(COc2ccc(-c3nn[nH]n3)cc2)ccc(C=O)c1O
20 | 7.3 | CCCc1c(COCCOc2ccc(-c3nn[nH]n3)cc2)ccc(C(C)=O)c1O
21 | 6.3 | CCCc1c(COc2ccc(Cc3nnn[nH]3)cc2)ccc(C(C)=O)c1OC
22 | 6.2 | CCCc1c(COc2ccccc2Cc2nnn[nH]2)ccc(C(C)=O)c1O
23 | 7.9 | CCCc1c(COc2ccc(C(C)c3nnn[nH]3)cc2)ccc(C(C)=O)c1O (stereo unspecified)
24 | 8 | CCCc1c(COc2cccc(OCc3nn[nH]n3)c2)ccc(C(C)=O)c1O
25 | 7.4 | CCCc1c(COc2ccc(/C=C/c3nn[nH]n3)cc2)ccc(C(C)=O)c1O
26 | 5.8 | CCCc1c(COc2ccc(Cc3nnn[nH]3)cc2)ccc(/C(C)=N\O)c1O
27 | 8 | CCCc1c(COc2ccc(-c3nn[nH]n3)cc2)ccc(C(C)=O)c1O
28 | 7.5 | CCCc1c(CNc2ccc(Cc3nnn[nH]3)cc2)ccc(C(C)=O)c1O
29 | 8 | CCCc1c(COc2ccc(Cc3nnn[nH]3)cc2)ccc(C(C)=O)c1O [LY-163443]

Species on record: Cavia porcellus
Experiment: Inhibition of LTD4-induced contraction in guinea pig ileum. Not active at highest concentration tested, 1 x 10 E-5 M
Type: functional
Settings: not given
In short: as §1

Row | -Log IC50 | Compound
30 | inactive | CCCc1c(COc2ccc(-c3nn[nH]n3)cc2)ccc(C(=O)c2ccccc2)c1O
31 | inactive | CCCc1c(COc2ccc(Cc3nnnn3C)cc2)ccc(C(C)=O)c1O
